Measured values reported in ChEMBL document CHEMBL1139789, “Synthesis of neuroprotective cyclopentenone prostaglandin analogs: suppression of manganese-induced apoptosis of PC12 cells” (Bioorg Med Chem Lett, 2007).
Calls of active or inactive are those of the source. The rule behind the calls is not given here.

What was measured:
PC-12 [1] = assay: Toxicity in PC12 cells assessed by measuring DNA fragmentation at 10 uM; assay type: cell-based, Homo sapiens; settings: pc-12, 10 µM
In short: (§1)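 PC12 cells (2·10⁷) exposed to agent at 10 and 20 μM in DMEM with 5% FBS at 37 °C, 30 min preincubation, then 20 h further incubation with no MnCl₂ added. Apoptosis judged by DNA laddering: soluble DNA extracted, agarose gel electrophoresis, UV transilluminator visualization.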

PC-12 [2] = assay: Inhibition of manganese ion-induced apoptosis in PC12 cells assessesed as suppression of DNA fragmentation upto 20 uM; assay type: functional, cell-based
In short: (§2)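 PC12 cells (2·10⁷) preincubated with test agent at 10 and 20 μM for 30 min at 37 °C in DMEM plus 5% FBS. MnCl₂ then added to 0.25 mM and incubation continued 20 h at 37 °C. Soluble DNA extracted, run on agarose gels, laddering visualized on UV transilluminator.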

PC-12 [3] = assay: Inhibition of manganese ion-induced apoptosis in PC12 cells assessesed as suppression of DNA fragmentation at 10 uM; assay type: functional; settings: Rattus norvegicus; in short: as §2
PC-12 [4] = assay: Toxicity in PC12 cells assessed by measuring DNA fragmentation upto 20 uM; assay type: cell-based, Homo sapiens; in short: as §1

Row | SMILES | Activity (PC-12 [1]) | Activity (PC-12 [2]) | inhibition at 10 µM (PC-12 [3]) [%] | Activity (PC-12 [4])
1 | CCCCC[C@H](O)/C=C/[C@H]1C=CC(=O)/C1=C/CCCCCC(=O)OC | Toxic | inactive | – | –
2 | COC(=O)CCCCCC[C@H]1C=CC(=O)/C1=C/CCCCOc1ccc(Br)cc1 | – | – | < 50 | Non-toxic
3 | COC(=O)CCCCCC[C@@H]1C=CC(=O)/C1=C/CCCCOc1ccc(Br)cc1 | Toxic | inactive | – | –
4 | COC(=O)CCCCC/C=C1\CC=CC1=O | – | inactive | – | Non-toxic
5 | CCCCC/C=C/C=C1/C(=O)C=CC1C/C=C\CCCC(=O)O (stereo unspecified) | Toxic | inactive | – | –
6 | CCCCCCC/C=C1/C(=O)C=C[C@@H]1CCCCCCC(=O)OC | – | – | 50 | Non-toxic
7 | COC(=O)CCCCCC[C@@H]1C(=O)C=C[C@H]1CCCCCCc1ccc(C)cc1 | – | inactive | – | Non-toxic
8 | COC(=O)CCCCCC[C@H]1C=CC(=O)/C1=C/CCCCCc1ccc(C)cc1 | – | – | 50 | Non-toxic
9 | COC(=O)CCCCC/C=C1/C(=O)CC[C@H]1CCCCCCc1ccc(C)cc1 | – | inactive | – | Non-toxic
10 | CCCCCCCC[C@@H]1C=CC(=O)/C1=C/CCCCCC(=O)OC | – | – | 50 | –
11 | COC(=O)CCCCC/C=C1/C(=O)C=C[C@H]1CCCCCCc1ccc(C)cc1 | Toxic | – | 50 | –
